Hits are enriched below; roughly 2.2% of the tested compounds scored in any of these assays.
Yeast superoxide = reduction of superoxide in aged yeast, primary screen, HTS; S. cerevisiae aged cells, superoxide DHE fluorescence; active compounds read low; superoxide response (% of plate mean), % at 10 µM; 330,000 tested, 0.18% active; AID 2690, 2010;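 active = superoxide response under a set limit, about three screen SD below normal, cut at about 65% in these data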;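 also: yeast aged for seven days with compound at 30 °C before DHE staining; 100% = average MFI of all compound-treated wells on the plate with controls excluded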
Mot1-301 SUMO = yeast Mot1-301 growth rescue at high temperature, primary screen, SUMOylation pathway inhibitor project, S. cerevisiae, ATP luminescence, 38.5C. S. cerevisiae Mot1-301 growth rescue; percent above DMSO median, 100 means doubled. growth rescue, % at 18.8 µM. 320,000 tested, 1% active;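 active = every valid replicate shows activation above 250% relative to neutral control wells; inactive = the rest, any valid replicate at or below 250%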;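 also: OY570 slx delta 5 strain wells were the positive control but not used for scaling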
PglD inh = C. jejuni PglD acetyltransferase inhibitors, primary screen, biochemical, DTNB colorimetric, single point; AID 602405, 2012; 360,000 tested, 0.098% active; inhibition, % at 12.5 µM; purified PglD enzyme, DTNB colorimetric CoA detection; UDP-N-acetylbacillosamine N-acetyltransferase PglD (Campylobacter jejuni); in the data active = inhibition above about 16%, passing the limit was not always enough
Ecoli rRNA inh = reduced GFP signal of wild-type E. coli, primary screen, bacterial rRNA inhibitor project, GFP/RFP fluorescence, OD600, single point | E. coli WT GFP vs humanized-ribosome RFP mutants, 24 h; active compounds read low; DMSO median 0, no signal -100 | GFP signal change (wild-type ribosome), % (test concentration not listed) | 350,000 tested, 1.6% active | AID 720706, 2013;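 active = significant combined selectivity score with lowered wild-type GFP, culture density cut under 30%, mutant RFP and density less affected; inactive = any of these conditions unmet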
Cneo AK release = Cryptococcus neoformans cell lysis inducers, primary screen, AK release luminescence, single concentration. AID 651654, 2012. C. neoformans lysis, adenylate kinase release luminescence, 4 h; normalised: neutral wells 0, clomiphene wells 100. lysis activity, % at 15 µM. 360,000 tested, 0.2% active;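 active = mean lysis activity across replicates of at least 80%, whatever share of replicates individually reach that level; inactive = mean lysis activity below 80%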
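Schedule: static 4 h at 37 °C with compound, 1 h detection; system: C. neoformans cells; benchmarks: Clomiphene as positive control; buffer or medium: fresh YPD medium; measure: luminescence rise reflecting yeast cell lysis; measured by: luminescent adenylate kinase detection reagent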
Superoxide pick = superoxide lowering in aged yeast cells, confirmation, cherry picked compounds. shares compounds with Yeast superoxide. S. cerevisiae aging, superoxide DHE fluorescence; active compounds read low. superoxide response (% of plate), % at 10 µM. 850 tested, 1% active. AID 434994, 2010;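 active = superoxide signal below 65% of the plate average of sample wells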;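 also: cells aged with compound for 7 days at 30 degrees C before staining; 100% equals mean DHE fluorescence of all compound wells on the plate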
DHE fluor count = DHE quenching or ROS scavenging interference in aged yeast, artefact control for yeast caloric restriction mimetic project, S. cerevisiae BY4741, flow cytometry | shares compounds with Yeast superoxide | DHE fluorescence; active compounds read low | fluorescence response, % at 10 µM | 850 tested, under 10 active | AID 435000, 2010;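 active = fluorescence response below 15%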;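 also: percent of the mean fluorescence averaged over all compound wells on the plate; lower means stronger quenching of DHE signal or ROS scavenging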
* = called active by the depositor; nt = no result given.

SMILES	Yeast superoxide	Mot1-301 SUMO	PglD inh	Ecoli rRNA inh	Cneo AK release	Superoxide pick	DHE fluor count
O=C(Nc1ccccc1)N1C[C@@H]2[C@H](c3ccccc31)[C@@H](CO)N2C(=O)c1ccncc1	nt	nt	-0.9	4.5	-3.0	nt	nt
CNC(=O)c1ccc(Nc2nnc(-c3ccc(C)c(S(N)(=O)=O)c3)c3ccccc23)cc1	102.3	-11.2	-3.8	-9.5	0.4	93.7	91.0
Cc1noc(C)c1S(=O)(=O)N(C)C[C@@H]1Oc2ccc(NS(=O)(=O)c3ccccc3)cc2CC(=O)N([C@H](C)CO)C[C@H]1C	nt	nt	0.9	3.0	-4.2	nt	nt
O=S(=O)(N[C@H]1CC[C@H](CCn2cc(-c3cccc(F)c3)nn2)O[C@@H]1CO)c1ccc(Cl)cc1	nt	nt	2.0	-16.8	14.9	nt	nt
Cc1cc(C(=O)Nc2cccc3c2O[C@@H](CN(C)Cc2ccc(Oc4ccccc4)cc2)[C@H](C)CN([C@H](C)CO)C3=O)n(C)n1	nt	nt	-0.6	-5.7	-12.3	nt	nt
COC(=O)c1ccc(COC(=O)c2ccccc2OC)cc1	74.5	-20.0	nt	nt	nt	nt	nt
N#C[C@H]1[C@@H](c2ccccc2C2=CCCC2)[C@H](CO)N1C(=O)C1CCOCC1	nt	nt	nt	-2.2	nt	nt	nt
COc1ccc(CC(=O)N(Cc2ccccc2)c2cccc(C)c2)cc1OC	63.6*	-30.1	-0.5	-15.4	0.2	97.9	90.2
CS(=O)(=O)Nc1ccc(C(=O)N2CCN(c3ccccc3)CC2)cc1	88.3	2.7	-0.6	nt	0.9	92.4	91.1
Cc1ccc(/C=N/n2c(-c3ccncc3)n[nH]c2=S)cc1	nt	nt	nt	6.5	nt	nt	nt
C[C@@H]1CN([C@H](C)CO)C(=O)c2cc(NS(=O)(=O)c3ccc(F)cc3)ccc2O[C@@H](C)CCCCO[C@@H]1CN(C)Cc1ccncc1	nt	nt	1.2	0.3	0.4	nt	nt
COc1ccc(/C=C/C(=O)N2CCN(c3ccccc3)CC2)cc1S(=O)(=O)N1CCOCC1	142.9	-17.9	nt	-0.4	nt	nt	nt
Cc1nc(-c2ccccc2)sc1C1(C)CC(c2c(Cl)cccc2Cl)=NO1 (stereo not given)	101.3	-7.6	-1.6	-8.3	-2.0	nt	nt
O=C(NNc1ccc([N+](=O)[O-])cc1[N+](=O)[O-])C1C2CCCCC21 (stereo not given)	100.6	-11.6	nt	5.2	nt	nt	nt
C=CCN=C1S/C(=C/c2ccc([N+](=O)[O-])cc2)C(=O)N1CC=C	59.8*	1.5	5.1	-12.1	0.0	76.5	89.2
CCCNC(=O)C[C@@H]1CC[C@@H]2[C@@H](COc3ccc(NC(=O)CCC)cc3C(=O)N2C)O1	nt	nt	2.4	2.4	104.8*	nt	nt
O=C(O)c1ccc(NS(=O)(=O)c2cc(Cl)ccc2Cl)cc1	104.8	66.1	nt	nt	nt	113.9	118.5
O=C(C[C@H]1C=C[C@H](NC(=O)c2cccc(F)c2)[C@H](CO)O1)NCc1ccc(Oc2ccccc2)cc1	nt	nt	nt	-0.5	nt	nt	nt
O=C(Cc1ccccc1F)Nc1cc(S(=O)(=O)N2CCOCC2)ccc1N1CCCC1	94.0	6.1	0.6	-8.5	-0.8	109.8	105.1
Cc1ccc(/C=N/NC(=O)c2nnn(-c3nonc3N)c2CSc2ccccc2)cc1	80.9	1.2	nt	-1.8	nt	nt	nt
CC(C)[C@@H]1CC=CC[C@@H](C)Oc2ccccc2C(=O)N(C)[C@H](C)C(=O)N1 (mixture of isomers)	nt	nt	nt	-59.0	nt	nt	nt
NC(=O)C1CCN(C2CC(=O)N(c3cccc(F)c3)C2=O)CC1 (stereo not given)	92.4	-6.0	1.7	nt	1.4	nt	nt
CC(=NCCc1ccccc1)C1=C(O)C(c2ccccc2)OC1=O (stereo not given)	51.9*	-22.8	nt	-20.5	nt	92.1	97.6
CO[C@H](CN(C)Cc1ccc2c(c1)OCO2)[C@@H](C)CN(C(=O)c1ccccc1)[C@@H](C)CO	nt	nt	-1.0	3.5	104.1*	nt	nt
CCCNC(=O)[C@@H]1[C@@H](CO)[C@@H]2Cn3c(ccc(-c4ccccc4F)c3=O)[C@@H]2N1C(=O)CC	nt	nt	2.5	2.2	5.5	nt	nt
SMILES	Yeast superoxide	Mot1-301 SUMO	PglD inh	Ecoli rRNA inh	Cneo AK release	Superoxide pick	DHE fluor count
CO[C@H]1CN(C)C(=O)c2cc(NC(=O)Nc3cc(Cl)cc(Cl)c3)ccc2OC[C@@H](C)NC[C@H]1C	nt	nt	nt	-1.8	nt	nt	nt
O=C(NCC[C@H]1CC[C@H](NS(=O)(=O)c2ccc(F)cc2)[C@H](CO)O1)Nc1ccc(Cl)cc1	nt	nt	2.6	-54.5	23.9	nt	nt
CCCN1C[C@@H](C)[C@@H](OC)CN(C)C(=O)c2ccc(NC(=O)CC)cc2OC[C@@H]1C	nt	nt	nt	2.2	nt	nt	nt
S=c1[nH]cnc2scc(-c3ccccc3)c12	94.3	13.5	13.2	-29.2*	0.3	nt	nt
O=C(CC(Cc1ccccc1)C(=O)O)Nc1ccccc1 (stereo not given)	50.0*	216.0	-7.9	17.9	-0.2	94.4	91.5
O=C(c1ccc2c(=O)n(C3CCCC3)c(=S)[nH]c2c1)N1CCCCCC1	86.8	-5.1	nt	-27.8*	nt	nt	nt
CCOc1cc(S(=O)(=O)N2CCCC2)c(C)cc1C	99.0	6.1	nt	9.6	nt	104.3	103.7
Cc1ccc(-c2nnc(Nc3ccc(OCC(N)=O)cc3)c3ccccc23)cc1S(N)(=O)=O	104.2	-1.7	-2.3	-13.3	-0.1	103.8	97.4
CCC(=O)N1CC2(CN(Cc3ccc(Cl)cc3)C2)c2c(n(C)c3cc(OC)ccc23)[C@H]1CO	nt	nt	nt	-55.0	nt	nt	nt
C[C@H]1CN([C@@H](C)CO)C(=O)c2cc(NC(=O)CCCCCC(=O)Nc3ccccc3N)ccc2O[C@H]1CN(C)C(=O)NC1CCCCC1	nt	nt	nt	5.0	nt	nt	nt
COc1ccc(C(=O)Nc2ccc3c(c2)C(=O)N(C)C[C@H](OC)[C@H](C)CN(C)[C@@H](C)CO3)cc1	nt	nt	-3.1	3.8	-3.9	nt	nt
CCOc1ccccc1NC(=O)COC(=O)CC(C)(C)CC1=NS(=O)(=O)c2ccccc2N1	58.0*	3.3	-6.4	-1.1	8.5	105.6	109.5
CC(=O)N1C[C@H]2[C@@H](c3ccccc31)[C@@H](CO)N2C(=O)c1ccc(F)cc1	nt	nt	2.5	6.0	-0.8	nt	nt
COc1ccc(NC(=O)N(C)C[C@H]2Oc3ccc(NC(=O)Nc4cccc5ccccc45)cc3CC(=O)N([C@H](C)CO)C[C@@H]2C)cc1	nt	nt	-1.2	-6.5	38.6	nt	nt
Cc1cc(N)n2nc(-c3ccccc3)c(-c3ccccc3)c2n1	105.6	-30.2	5.3	nt	-1.0	99.9	93.2
Cc1ccc2nc(NC(=O)c3ccco3)sc2c1	113.7	-12.4	nt	nt	nt	nt	nt
CNC[C@H]1Oc2c(NC(=O)C3CC3)cccc2C(=O)N([C@H](C)CO)C[C@H]1C	nt	nt	3.9	1.9	-1.5	nt	nt
C[C@@H](NC(=O)C[C@H]1CC[C@@H]2[C@H](COC[C@H](O)CN2Cc2cc(F)ccc2F)O1)c1ccccc1	nt	nt	-1.6	-1.8	2.9	nt	nt
CC(=O)N(C)C[C@@H]1Oc2cc(C#CC(C)(C)O)ccc2S(=O)(=O)N([C@H](C)CO)C[C@H]1C	nt	nt	1.8	6.0	1.8	nt	nt
